The text below walks through data of ChEMBL document CHEMBL1154807, “Synthesis and antibacterial activity of novel 3-O-carbamoyl derivatives of clarithromycin and 11,12-cyclic carbonate azithromycin” (2010).

Common to all, as to type: functional
The subject of one experiment is Staphylococcus aureus. As to the kind of experiment: Antibacterial activity against erythromycin-susceptible Staphylococcus aureus ATCC 25923 by standard dilution assay.
The subject of another experiment is Streptococcus pyogenes. As to the kind of experiment: Antibacterial activity against erythromycin-susceptible Streptococcus pyogenes by standard dilution assay.
Experiment [1] concerns Streptococcus pneumoniae. As to the kind of experiment: Antibacterial activity against erythromycin-susceptible Streptococcus pneumoniae ATCC 49619 by standard dilution assay. An outline of the steps: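 MIC read-out, determined against a panel of six Gram-positive strains: three erythromycin-susceptible and three erythromycin-resistant S. pneumoniae (erm, mef, or erm plus mef). Clarithromycin and azithromycin were run alongside as reference macrolides.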

Experiment [2] concerns Streptococcus pneumoniae. As to the kind of experiment: Antibacterial activity against erythromycin-resistant Streptococcus pneumoniae B1 by standard dilution assay. In a few lines:
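Readout is minimal inhibitory concentration (MIC). Erythromycin resistance in this strain is erm-encoded. It was tested within a six-strain Gram-positive panel alongside clarithromycin and azithromycin references.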

Experiment [3] relates to Streptococcus pneumoniae. As to the kind of experiment: Antibacterial activity against erythromycin-resistant Streptococcus pneumoniae A22072 by standard dilution assay. An outline of the steps:
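Readout is minimal inhibitory concentration (MIC). The strain carries mef-encoded erythromycin resistance. It was tested within a six-strain Gram-positive panel alongside clarithromycin and azithromycin references.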

Experiment [4] relates to Streptococcus pneumoniae. As to the kind of experiment: Antibacterial activity against erythromycin-resistant Streptococcus pneumoniae AB11 by standard dilution assay. In a few lines: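 Readout is minimal inhibitory concentration (MIC). The strain carries both erm- and mef-encoded erythromycin resistance. It was tested within a six-strain Gram-positive panel alongside clarithromycin and azithromycin references.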

Converted amounts (≈) assume the structure as drawn.

`CC[C@H]1OC(=O)[C@H](C)[C@@H](OC(=O)NCCc2ccccc2Cl)[C@H](C)[C@@H](O[C@@H]2O[C@H](C)C[C@H](N(C)C)[C@H]2O)[C@](C)(O)C[C@@H](C)CN(C)[C@H](C)[C@H]2OC(=O)O[C@@]21C`: the MIC against Staphylococcus aureus is 32 µg/mL (≈ 40.1 µM); in the experiment on Streptococcus pyogenes, 8 µg/mL (≈ 10 µM); in the experiment on Streptococcus pneumoniae [1], 4 µg/mL (≈ 5.01 µM); against Streptococcus pneumoniae [2], 32 µg/mL (≈ 40.1 µM); against Streptococcus pneumoniae [3] it was 16 µg/mL (≈ 20 µM); against Streptococcus pneumoniae [4] it was 8 µg/mL (≈ 10 µM).

`CC[C@H]1OC(=O)[C@H](C)[C@@H](OC(=O)NCc2ccccc2)[C@H](C)[C@@H](O[C@@H]2O[C@H](C)C[C@H](N(C)C)[C@H]2O)[C@](C)(O)C[C@@H](C)CN(C)[C@H](C)[C@H]2OC(=O)O[C@@]21C`: the MIC against Staphylococcus aureus turned out to be 64 µg/mL (≈ 85.3 µM); against Streptococcus pyogenes it was 32 µg/mL (≈ 42.7 µM); in the experiment with Streptococcus pneumoniae [1], 16 µg/mL (≈ 21.3 µM); with Streptococcus pneumoniae [2] it was 64 µg/mL (≈ 85.3 µM); against Streptococcus pneumoniae [3], 128 µg/mL (≈ 171 µM); in the experiment on Streptococcus pneumoniae [4], 64 µg/mL (≈ 85.3 µM).

For the compound `CC[C@H]1OC(=O)[C@H](C)[C@@H](OC(=O)NCCc2ccccc2)[C@H](C)[C@@H](O[C@@H]2O[C@H](C)C[C@H](N(C)C)[C@H]2O)[C@](C)(O)C[C@@H](C)CN(C)[C@H](C)[C@H]2OC(=O)O[C@@]21C`, the MIC in the experiment with Staphylococcus aureus stood at 64 µg/mL (≈ 83.8 µM); in the experiment on Streptococcus pyogenes it was 8 µg/mL (≈ 10.5 µM); against Streptococcus pneumoniae [1], 4 µg/mL (≈ 5.24 µM); in the experiment with Streptococcus pneumoniae [2] it was 64 µg/mL (≈ 83.8 µM); against Streptococcus pneumoniae [3], 64 µg/mL (≈ 83.8 µM); against Streptococcus pneumoniae [4], 32 µg/mL (≈ 41.9 µM).

In the case of `CCCCNC(=O)O[C@H]1[C@H](C)[C@@H](O[C@@H]2O[C@H](C)C[C@H](N(C)C)[C@H]2O)[C@](C)(O)C[C@@H](C)CN(C)[C@H](C)[C@H]2OC(=O)O[C@]2(C)[C@@H](CC)OC(=O)[C@@H]1C`, the MIC was 64 µg/mL (≈ 89.4 µM) in the experiment with Staphylococcus aureus; 8 µg/mL (≈ 11.2 µM) against Streptococcus pyogenes; 8 µg/mL (≈ 11.2 µM) against Streptococcus pneumoniae [1]; 64 µg/mL (≈ 89.4 µM) against Streptococcus pneumoniae [2]; 128 µg/mL (≈ 179 µM) with Streptococcus pneumoniae [3]; 32 µg/mL (≈ 44.7 µM) against Streptococcus pneumoniae [4].

In the case of `CCCCCNC(=O)O[C@H]1[C@H](C)[C@@H](O[C@@H]2O[C@H](C)C[C@H](N(C)C)[C@H]2O)[C@](C)(O)C[C@@H](C)CN(C)[C@H](C)[C@H]2OC(=O)O[C@]2(C)[C@@H](CC)OC(=O)[C@@H]1C`, the MIC is 64 µg/mL (≈ 87.7 µM) with Staphylococcus aureus; 16 µg/mL (≈ 21.9 µM) in the experiment on Streptococcus pyogenes; 4 µg/mL (≈ 5.48 µM) in the experiment with Streptococcus pneumoniae [1]; 32 µg/mL (≈ 43.8 µM) with Streptococcus pneumoniae [2]; 64 µg/mL (≈ 87.7 µM) against Streptococcus pneumoniae [3]; 32 µg/mL (≈ 43.8 µM) in the experiment with Streptococcus pneumoniae [4].

In the case of `CC[C@H]1OC(=O)[C@H](C)[C@@H](O)[C@H](C)[C@@H](O[C@@H]2O[C@H](C)C[C@H](N(C)C)[C@H]2OC(C)=O)[C@](C)(O)C[C@@H](C)CN(C)[C@H](C)[C@@H](O)[C@]1(C)O`, the MIC against Staphylococcus aureus is 128 µg/mL (≈ 202 µM); in the experiment on Streptococcus pyogenes it was 128 µg/mL (≈ 202 µM); against Streptococcus pneumoniae [1] it was 128 µg/mL (≈ 202 µM); against Streptococcus pneumoniae [2], 128 µg/mL (≈ 202 µM); against Streptococcus pneumoniae [3] it was 128 µg/mL (≈ 202 µM); with Streptococcus pneumoniae [4], 256 µg/mL (≈ 405 µM).

`CC[C@H]1OC(=O)[C@H](C)[C@@H](O)[C@H](C)[C@@H](O[C@@H]2O[C@H](C)C[C@H](N(C)C)[C@H]2OC(C)=O)[C@@](C)(OC)C[C@@H](C)C(=O)[C@H](C)[C@@H](O)[C@]1(C)O`: the MIC in the experiment on Staphylococcus aureus was determined as 128 µg/mL (≈ 203 µM); in the experiment on Streptococcus pyogenes, 128 µg/mL (≈ 203 µM); in the experiment with Streptococcus pneumoniae [1] it was 128 µg/mL (≈ 203 µM); against Streptococcus pneumoniae [2], 128 µg/mL (≈ 203 µM); against Streptococcus pneumoniae [3] it was 128 µg/mL (≈ 203 µM); in the experiment with Streptococcus pneumoniae [4] it was 256 µg/mL (≈ 405 µM).

Regarding `CC[C@H]1OC(=O)[C@H](C)[C@@H](OC(=O)NCc2ccc(OC)cc2)[C@H](C)[C@@H](O[C@@H]2O[C@H](C)C[C@H](N(C)C)[C@H]2O)[C@](C)(O)C[C@@H](C)CN(C)[C@H](C)[C@H]2OC(=O)O[C@@]21C`, the MIC against Staphylococcus aureus turned out to be 128 µg/mL (≈ 164 µM); against Streptococcus pyogenes it was 16 µg/mL (≈ 20.5 µM); in the experiment on Streptococcus pneumoniae [1], 8 µg/mL (≈ 10.3 µM); against Streptococcus pneumoniae [2], 64 µg/mL (≈ 82.1 µM); in the experiment on Streptococcus pneumoniae [3] it was 128 µg/mL (≈ 164 µM); against Streptococcus pneumoniae [4], 64 µg/mL (≈ 82.1 µM).

Consider `CC[C@H]1OC(=O)[C@H](C)[C@@H](OC(=O)NCc2ccc(F)cc2)[C@H](C)[C@@H](O[C@@H]2O[C@H](C)C[C@H](N(C)C)[C@H]2O)[C@](C)(O)C[C@@H](C)CN(C)[C@H](C)[C@H]2OC(=O)O[C@@]21C`, for which the MIC against Staphylococcus aureus turned out to be 64 µg/mL (≈ 83.3 µM); against Streptococcus pyogenes, 16 µg/mL (≈ 20.8 µM); in the experiment with Streptococcus pneumoniae [1], 4 µg/mL (≈ 5.21 µM); with Streptococcus pneumoniae [2], 64 µg/mL (≈ 83.3 µM); in the experiment with Streptococcus pneumoniae [3] it was 32 µg/mL (≈ 41.7 µM); with Streptococcus pneumoniae [4] it was 64 µg/mL (≈ 83.3 µM).

In the case of `CC[C@H]1OC(=O)[C@H](C)[C@@H](O[C@H]2C[C@@](C)(OC)[C@@H](O)[C@H](C)O2)[C@H](C)[C@@H](O[C@@H]2O[C@H](C)C[C@H](N(C)C)[C@H]2O)[C@](C)(O)C[C@@H](C)CN(C)[C@H](C)[C@@H](O)[C@]1(C)O` [AZITHROMYCIN], the MIC was 0.25 µg/mL (≈ 0.334 µM) against Staphylococcus aureus; 0.12 µg/mL (≈ 0.16 µM) in the experiment with Streptococcus pyogenes; 0.03 µg/mL (≈ 0.0401 µM) in the experiment with Streptococcus pneumoniae [1]; 128 µg/mL (≈ 171 µM) with Streptococcus pneumoniae [2]; 4 µg/mL (≈ 5.34 µM) against Streptococcus pneumoniae [3]; 256 µg/mL (≈ 342 µM) in the experiment on Streptococcus pneumoniae [4].

Regarding `CC[C@H]1OC(=O)[C@H](C)[C@@H](O[C@H]2C[C@@](C)(OC)[C@@H](O)[C@H](C)O2)[C@H](C)[C@@H](O[C@@H]2O[C@H](C)C[C@H](N(C)C)[C@H]2O)[C@](C)(OC)C[C@@H](C)C(=O)[C@H](C)[C@@H](O)[C@]1(C)O` [CLARITHROMYCIN], the MIC is 0.12 µg/mL (≈ 0.16 µM) against Staphylococcus aureus; 0.12 µg/mL (≈ 0.16 µM) with Streptococcus pyogenes; 0.03 µg/mL (≈ 0.0401 µM) in the experiment on Streptococcus pneumoniae [1]; 64 µg/mL (≈ 85.6 µM) in the experiment with Streptococcus pneumoniae [2]; 4 µg/mL (≈ 5.35 µM) against Streptococcus pneumoniae [3]; 128 µg/mL (≈ 171 µM) against Streptococcus pneumoniae [4].
